Assay outcomes deposited in PubChem BioAssay by several laboratories.
H9c2 protect = myocardial damage modulation in H9c2 cells; H9c2 cardiomyocytes, H2O2 injury protection, ATPLite, 2 h; protection from H2O2 cell death, % at 20 µM; 360,000 compounds, 0.63% hits; AID 588492;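 active = compounds giving at least 50% protection of heart cells from peroxide-induced death in the single-dose screen, raw or plate-pattern-corrected value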;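 note: 0% = DMSO wells with peroxide and 100% = DMSO wells without peroxide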
T cruzi inh = T. cruzi replication inhibition | 300,000 compounds, 1.4% hits | T. cruzi beta-gal in NIH3T3, luminescence, 90 h | inhibition, % (concentration not given with the values);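 active = mean inhibition across valid replicates above about 55%, limit read from the data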;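 note: signal also drops with host cell toxicity which is not excluded here; 0% = plate median of DMSO wells and 100% = zero luminescence signal; higher percent means less beta-gal luminescence so fewer parasites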
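System – NIH/3T3 host cells with β-galactosidase reporter T. cruzi · Doses – single 50 nL compound addition per well in DMSO · Reagent – 5000 T. cruzi trypomastigotes/well · Medium – Low-serum DMEM with 2% FBS · Timing – ≥90 h infection period, 3 h prior cell attachment · Evaluation – parasite load inhibition, % · Technique – GalScreen luminescence, 60 min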
pCIP destab = compounds decreasing mouse p/CIP protein stability | Q05BA5 | F442A p/CIP-EGFP cells, EGFP fluorescence, 16 h | decrease of EGFP signal, % at 10 µM | 290,000 compounds, 0.01% hits;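 active = EGFP signal decrease of at least 30% at 10 µM or well 3 SD below plate mean, unless failing retest; inactive = the rest, including hits failing retest or dose response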
PP5 primary = PP5 (human) phosphatase inhibition | AID 1987 | inhibition, % at 6.7 µM | 320,000 compounds, 0.18% hits | P53041 | purified PP5c, OMFP substrate fluorescence;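 active = inhibition above the campaign's mean inhibition across all tested compounds plus 3 SD, cut at about 9.5% in these data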;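 note: 0% = DMSO only and 100% = 100 µM cantharidin control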
CTSL1 counter = blocks F. hepatica cathepsin L1 in PFM18AAP counter-screen. 300,000 compounds, 0.49% hits. inhibition, % at 5.96 µM. recombinant F. hepatica cathepsin L1, Z-Leu-Arg-MCA fluorescence;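 active = inhibition above the mean of all tested compounds plus 3 SD, set per screening campaign, cut at about 17% in these data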;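 note: 0% = plate median of test compound wells and 100% = 1 µM Z-Phe-Ala-diazomethylketone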
JMJD2C inh = blocks human GASC-1 demethylase activity | 330,000 compounds, 0.069% hits | GST-JMJD2C(1-420) H3K9me3 demethylation, DELFIA europium | Q9H3R0 | inhibition, % at 2.35 µM;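 active = more than half of a compound's replicate wells show inhibition beyond 50%, single wells judged on their own value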;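 note: signal counts dimethyl H3K9 product captured on neutravidin plate; 0% = median of DMSO wells and 100% = 0.3 times that DMSO median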
Target sequence (Q9H3R0 1-420 limits assumed): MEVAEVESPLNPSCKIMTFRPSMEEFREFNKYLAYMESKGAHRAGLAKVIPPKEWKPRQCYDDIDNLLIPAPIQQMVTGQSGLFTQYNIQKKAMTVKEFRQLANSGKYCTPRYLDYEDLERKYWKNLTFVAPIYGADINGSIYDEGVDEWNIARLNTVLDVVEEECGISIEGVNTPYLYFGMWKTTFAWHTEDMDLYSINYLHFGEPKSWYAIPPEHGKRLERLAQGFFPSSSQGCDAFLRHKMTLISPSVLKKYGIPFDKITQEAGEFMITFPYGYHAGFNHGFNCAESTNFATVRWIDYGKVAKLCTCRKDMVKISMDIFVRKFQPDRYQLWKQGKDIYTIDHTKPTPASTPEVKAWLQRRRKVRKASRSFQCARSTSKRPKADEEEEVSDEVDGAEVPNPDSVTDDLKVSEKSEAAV
* = called active by the depositor; / = not tested or not shown. Most compounds without a hit are left out; they make up all but 2.4% or so of the library.

SMILES	H9c2 protect	T cruzi inh	pCIP destab	PP5 primary	CTSL1 counter	JMJD2C inh
c1ccc(NC2=NCCN2CC2CCCCCC2)cc1	-6	/	/	2	-1	-3
O=[N+]([O-])c1ccc(NNS(=O)(=O)c2cc(Cl)ccc2Cl)nc1	-1	5	-3	/	/	6
CC(C)C[C@H](NC(=O)N1CC(=O)Nc2ccccc21)C(=O)N[C@H](Cc1c[nH]c2ccccc12)C(=O)O	0	1	-10	0	38*	-47
c1ccc(COc2ccc(OCCCCN3CCCCC3)cc2)cc1	-3	38	5	2	2	-10
O=S(=O)(c1ccc(Cl)cc1)c1cc(O)ccc1O	56*	-5	9	1	-3	2
O=C(NCCc1ccccc1)C1Cc2c(-c3ccccc3Oc3ccccc3)ccnc2O1 (stereo not drawn)	-8	/	/	/	/	/
Cc1ccc2c(c1)N(CC(=O)Nc1ncccc1C)C(=O)C(C(C)C)O2 (stereo not drawn)	12	-4	7	2	-4	3
COc1cc(S(=O)(=O)N2CCC(O)(c3cccc(C(F)(F)F)c3)CC2)ccc1-n1cnnn1	-6	61*	-2	5	-4	-14
O=C(Nc1nnc(-c2ccc3c(c2)CCCC3)o1)c1ccccc1	52*	45	-7	0	6	-3
CCn1c(=N)n(CC(=O)c2cccc([N+](=O)[O-])c2)c2ccccc21	-13	1	3	2	0	-2
NC(=S)N/N=C/c1ccc(C23CC4CC(CC(C4)C2)C3)cc1	/	77*	-8	4	-2	-12
CCCCC1CCC(C(=O)N(CCOC)c2c(N)n(CC(C)C)c(=O)[nH]c2=O)CC1 (stereo not drawn)	2	/	/	0	/	7
Cc1cc(NC(=O)c2cnn3c(C(F)F)cc(-c4ccccc4)nc23)no1	20	23	-22	3	0	-10
CCOC(=O)C1CCCN(C(=O)c2cccc(S(=O)(=O)N(Cc3ccccc3)c3ccccc3OC)c2)C1 (stereo not drawn)	2	56*	/	1	1	3
COc1ccccc1C(=O)NCCN1CCN(c2ccccc2)CC1	10	-8	2	2	-2	3
Cn1cc(-c2csc(C(O)(c3ccccc3)C(F)(F)F)n2)cn1 (stereo not drawn)	1	/	/	/	/	/
O=C(Nc1ccon1)C12CC3CC(C1)CC(n1cnc([N+](=O)[O-])n1)(C3)C2	8	59*	11	0	2	-5
CCOc1ccc(C(=O)Nc2c(C(=O)N3CCC(N4CCCCC4)CC3)oc3ccccc23)cc1	11	58*	0	0	-2	-3
O=C(CCl)N(CCc1ccccc1)CCc1ccccc1	-1	56*	-6	0	39*	-4
NC(=S)N/N=C1\CCOc2ccc(F)cc21	-2	-14	-1	2	18*	2
CC(=O)Nc1ccc(NC(=O)c2cc([N+](=O)[O-])cc([N+](=O)[O-])c2)cc1	5	55*	2	2	-1	15
CCCCN1CCC(=O)C(C(=O)OCC)=C1C(=O)OCC	4	/	/	/	/	/
O=C(CN1CCCC1c1cccs1)Nc1cc(S(=O)(=O)N2CCCCC2)ccc1Cl (stereo not drawn)	-14	/	/	/	/	/
CC(C)Cc1ccc(CN2CCCC(NC(=O)c3cnc4ccccn4c3=O)C2)cc1 (stereo not drawn)	-7	55*	-13	-1	3	2
Cc1nc(C(=O)Nc2ccc(Cl)cc2)sc1C1(C)CC(c2cccc([N+](=O)[O-])c2)=NO1 (stereo not drawn)	-3	66*	/	0	1	-18
SMILES	H9c2 protect	T cruzi inh	pCIP destab	PP5 primary	CTSL1 counter	JMJD2C inh
COc1ccc(CN(C(=O)Cc2cccs2)C(C(=O)NC2CCCC2)c2ccncc2)cc1 (stereo not drawn)	10	66*	-2	1	2	3
c1ccc(Nc2nc(-c3ccncc3)cs2)cc1	-11	65*	-1	-1	1	9
O=C(Nc1ccncc1)c1cc(S(=O)(=O)N2CCN(c3ccccc3)CC2)ccc1Cl	-10	61*	/	1	-2	4
COc1ccc(C2c3ccc4ccccc4c3Oc3ncn(CCO)c(=N)c32)cc1 (stereo not drawn)	-11	5	2	5	0	-6
COCCn1c(-c2ccco2)csc1=Nc1cccnc1	3	-6	-2	1	6	1
CC(C(=O)NNS(=O)(=O)c1cccc(C(F)(F)F)c1)n1nnc(N2CCOCC2)n1 (stereo not drawn)	2	-9	1	2	59*	0
CN(C)c1nc(C#N)nc(N(C)C)n1	6	-16	1	0	26*	-12
COc1ccc(CNCC(=O)Nc2cc(OC)cc(OC)c2)cc1	-4	10	-8	-1	2	-5
C/C(=N\NC(=O)c1c[nH]c2ccccc12)c1ccco1	-9	-8	8	1	3	15
Cc1cccc(NC(=S)NC(NC(=O)OCc2ccccc2)C(Cl)(Cl)Cl)c1 (stereo not drawn)	-17	57*	-5	2	2	-2
CCc1ccc(NC(=S)NC2CC3CCCC(C2)N3Cc2cccs2)cc1 (stereo not drawn)	-20	56*	-16	0	1	-8
COC(=O)[C@@H](N)Cc1ccc(O)c(O)c1	58*	/	/	1	3	32
Cc1ccc(C)c(S(=O)(=O)NCC(=O)Nc2ccc3c(c2)OCO3)c1	3	15	-4	/	/	3
COc1ccccc1N=C1NC(=O)/C(=C/c2ccc(N(C)C)cc2)S1	-17	-2	-8	1	2	40
O=[N+]([O-])c1ccc(N/N=C/c2cccnc2)cc1	10	21	0	2	5	8
CCOc1ccc(Br)cc1S(=O)(=O)NCC(c1ccc(OC)cc1)N1CCOCC1 (stereo not drawn)	1	/	/	/	/	/
COCc1cc(C)nc(SCC(=O)Nc2ccccc2C)c1C#N	1	-3	2	0	1	-12
COc1ccc(-c2cc3nc(C)cc(N4CCN(C(=O)c5ccoc5)CC4)n3n2)cc1	54*	/	/	/	/	/
CN1CCC(OC(=O)c2cccc(Cl)c2)CC1	6	60*	1	2	3	5
CC(C)(C)CC(=O)NCCc1csc(-c2ccccc2)n1	-6	61*	-9	1	-4	-1
O=C(Nc1ccc(C(=O)NCCCN2CCN(c3ccc(F)cc3)CC2)cc1)C1=CSCCO1	-1	25	0	2	3	-14
O=C1S/C(=C/c2ccc(N3CCOCC3)o2)C(=O)N1Cc1c(F)cccc1Cl	-4	36	-19	-2	49*	-15
